ChEMBL document CHEMBL4196220, “Synthesis and Discovery of Arylpiperidinylquinazolines: New Inhibitors of the Vesicular Monoamine Transporter” (J Med Chem, 2018)
Active and inactive are the calls of the source. The rule behind the calls is not given here.

Assays:
[1] = biological target: T1, Synaptic vesicular amine transporter (Homo sapiens, UniProt Q05940); experiment: Binding affinity to human VMAT2 expressed in HEK293 cell membranes by scintillation counting method based saturation binding assay
Summary of the method: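 Saturation binding on HEK-VMAT2 membranes, with duplicate points mixing labeled and unlabeled ligand. [3H](+)-5b: 5–600 nM, 60 min at 4 °C in the dark, buffer with 2 mM MgATP. 3−4 independent experiments.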

[2] = biological target: 5-hydroxytryptamine receptor 2A (Homo sapiens, UniProt P28223); experiment: biochemical; assay type: cell-based, HEK293
[3] = system: HEK293; experiment: Cytotoxicity in HEK293 cells expressing human VMAT2 assessed as reduction in cell viability at 10 uM incubated for 24 hrs by MTT assay; assay type: cell-based; settings: hek293, 24 h
Summary of the method: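 HEK-VMAT2 cells plated at 5 × 10^4 per well. Drugs added on day 2 to triplicate wells, all with 0.1% DMSO, for 24 h. MTT reagent then 2 h at 37 °C, solvent added, read at 590 nm. Values normalized to control cells. One-way ANOVA with post hoc test.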

[4] = biological target: Synaptic vesicular amine transporter (Mus musculus, UniProt Q8BRU6); experiment: Inhibition of VMAT2 in C57Bl/6J mouse striatal membranes assessed as reduction in [3H[-5HT uptake pre-incubated for 10 mins before [3H[-5HT addition and measured after 8 mins; assay type: cell membranes, Striatum, Membrane
[5] = biological target: T2, 5-hydroxytryptamine receptor 1A (Homo sapiens) (UniProt P08908); experiment: Binding affinity to 5HT1A receptor (unknown origin)
T2 sequence (whole entry): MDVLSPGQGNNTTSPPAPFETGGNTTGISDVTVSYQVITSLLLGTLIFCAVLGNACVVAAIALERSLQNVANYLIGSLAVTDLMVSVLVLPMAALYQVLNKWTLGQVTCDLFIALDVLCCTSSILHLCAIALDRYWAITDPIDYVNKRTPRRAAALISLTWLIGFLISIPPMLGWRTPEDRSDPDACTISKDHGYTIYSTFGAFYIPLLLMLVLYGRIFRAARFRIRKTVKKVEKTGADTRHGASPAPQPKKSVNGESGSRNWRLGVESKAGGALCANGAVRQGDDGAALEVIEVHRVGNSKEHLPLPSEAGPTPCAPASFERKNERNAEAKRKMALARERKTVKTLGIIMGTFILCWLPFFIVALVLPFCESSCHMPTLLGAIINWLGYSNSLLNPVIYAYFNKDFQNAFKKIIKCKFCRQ

[6] = biological target: Sodium-dependent dopamine transporter (Homo sapiens, UniProt Q01959); experiment: Displacement of [125I]RTI-55 from human DAT expressed in HEK293 cell membranes
Summary of the method: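 Total particulate membranes from HEK-293 cells stably expressing hDAT, with [125I]RTI-55 at 40−60 pM. Nonspecific binding defined with 5 μM mazindol.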

[7] = biological target: T1, Synaptic vesicular amine transporter; experiment: Displacement of [3H](+)-syn-Ethyl 1-(2-(2,4-Dioxo-1,2-dihydroquinazolin-3(4H)-yl)ethyl)-4-(4-fluorophenyl)piperidine-3-carboxylate from human VMAT2 expressed in HEK293 cell membranes incubated for 60 mins by scintillation counting method
Summary of the method: (§1)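 Membranes from confluent HEK-293 cells stably expressing human VMAT2, prepared by osmotic shock and restored with Tris/K tartrate/MgSO4. About 50−75 μg protein per assay with [3H](+)-5b at 50−100 nM final. Incubated 60 min at 4 °C in the dark. Filtration, then beta counting.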

[8] = biological target: T1, Synaptic vesicular amine transporter; experiment: Displacement of [3H]reserpine from human VMAT2 expressed in HEK293 cell membranes incubated for 60 mins by scintillation counting method
[9] = biological target: T1, Synaptic vesicular amine transporter; experiment: Inhibition of human VMAT2 expressed in HEK293 cell membranes assessed as reduction in [3H[-5HT uptake pre-incubated for 10 mins before [3H[-5HT addition and measured after 6 mins; assay type: cell-based
Summary of the method: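 Vesicular membranes from HEK-hVMAT2 cells: differential centrifugation, osmotic shock, then resuspension in uptake buffer (tartrate/Tris/KCl/MgSO4, ascorbate, tropolone, pargyline, pH 7.4, 2 mM MgATP). Drug preincubation 10 min at 30 °C. Stopped by filtration. Duplicate wells, IC50.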

[10] = biological target: T1, Synaptic vesicular amine transporter; experiment: Displacement of [3H]DHTB from human VMAT2 expressed in HEK293 cell membranes incubated for 90 mins by microbeta scintillation counting method
Summary of the method: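 Tris buffer without ATP, 90 min at room temperature. Nonspecific binding defined with 2 μM DHTB. Filtermat filtration and microBeta counting. Test compounds 1 nM–10 μM.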

[11] = system: HEK293; experiment: Cytotoxicity in HEK293 cells expressing human VMAT2 assessed as reduction in cell viability at 1 uM incubated for 24 hrs by MTT assay; assay type: cell-based; settings: hek293, 24 h
Summary of the method: (§2)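 HEK-293 cells stably expressing human VMAT2, seeded at 5 × 10^4 cells/well in DMEM with 10% FetalClone, penicillin/streptomycin and G418. On day 2, compound in DMEM was added to triplicate wells, with 0.1% DMSO in all conditions, for 24 h. MTT reagent was then added for 2 h at 37 °C, followed by solvent. Absorbance read at 590 nm, normalized to control cells, and analyzed by one-way ANOVA with Dunnett's test.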

[12] = biological target: Sodium-dependent noradrenaline transporter (Homo sapiens, UniProt P23975); experiment: Displacement of [125I]RTI-55 from human NET expressed in HEK293 cell membranes
[13] = biological target: Sodium-dependent serotonin transporter (Homo sapiens, UniProt P31645); experiment: Displacement of [125I]RTI-55 from human SERT expressed in HEK293 cell membranes
[14] = biological target: T1, Synaptic vesicular amine transporter; experiment: Binding affinity to human VMAT2 expressed in HEK293 cell membranes assessed as observed associate rate constant at 24 to 28 nM in presence of 2 mM Mg-ATP by scintillation counting method; settings: tested as the 3H-labelled form
Summary of the method: (§3)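 Kinetics for the [3H](+)-5b site on HEK-293 membranes expressing human VMAT2, run with 2 mM Mg-ATP. Excess unlabeled ligand of the same kind was used. Association at a single radioligand concentration was fitted as one-phase exponential association to give kobs.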

[15] = biological target: T1, Synaptic vesicular amine transporter; experiment: Binding affinity to human VMAT2 expressed in HEK293 cell membranes in presence of 2 mM Mg-ATP by scintillation counting method; settings: tested as the 3H-labelled form; summary of the method: as §1
[16] = biological target: T1, Synaptic vesicular amine transporter; experiment: Binding affinity to human VMAT2 expressed in HEK293 cell membranes assessed as half life at 24 to 28 nM in presence of 2 mM Mg-ATP by scintillation counting method; settings: tested as the 3H-labelled form; summary of the method: as §3
[17] = system: HEK293; experiment: Cytotoxicity in HEK293 cells expressing human VMAT2 assessed as reduction in cell viability at 3 uM incubated for 24 hrs by MTT assay; assay type: cell-based; settings: hek293, 24 h; summary of the method: as §2

5-hydroxytryptamine receptor 2A, sequence (P28223 whole entry): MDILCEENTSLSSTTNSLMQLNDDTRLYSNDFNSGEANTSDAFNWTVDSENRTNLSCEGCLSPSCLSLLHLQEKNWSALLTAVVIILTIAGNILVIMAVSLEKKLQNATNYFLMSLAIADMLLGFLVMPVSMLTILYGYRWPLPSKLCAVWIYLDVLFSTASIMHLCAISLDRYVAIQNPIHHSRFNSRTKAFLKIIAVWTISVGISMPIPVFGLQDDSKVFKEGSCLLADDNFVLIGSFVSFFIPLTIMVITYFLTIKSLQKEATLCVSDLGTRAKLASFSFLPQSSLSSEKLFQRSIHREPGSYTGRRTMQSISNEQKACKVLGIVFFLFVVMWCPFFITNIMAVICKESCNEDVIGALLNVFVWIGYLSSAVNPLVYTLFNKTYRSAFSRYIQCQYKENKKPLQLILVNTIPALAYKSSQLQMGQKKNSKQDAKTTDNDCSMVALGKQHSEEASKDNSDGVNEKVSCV
T1 sequence (Q05940 whole entry): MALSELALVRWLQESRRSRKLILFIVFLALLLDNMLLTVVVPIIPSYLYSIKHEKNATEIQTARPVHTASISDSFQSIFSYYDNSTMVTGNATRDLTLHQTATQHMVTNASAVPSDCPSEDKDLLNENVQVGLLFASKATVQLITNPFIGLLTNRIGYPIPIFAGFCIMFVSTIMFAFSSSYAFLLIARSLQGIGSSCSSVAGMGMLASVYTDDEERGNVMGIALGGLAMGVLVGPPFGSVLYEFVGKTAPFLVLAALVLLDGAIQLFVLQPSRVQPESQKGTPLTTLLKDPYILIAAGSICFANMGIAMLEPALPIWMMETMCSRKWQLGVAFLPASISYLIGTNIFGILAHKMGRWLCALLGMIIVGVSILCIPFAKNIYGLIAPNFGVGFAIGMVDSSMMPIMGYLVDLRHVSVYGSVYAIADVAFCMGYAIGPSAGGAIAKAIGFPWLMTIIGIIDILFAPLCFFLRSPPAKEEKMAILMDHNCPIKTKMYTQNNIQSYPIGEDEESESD
Synaptic vesicular amine transporter (Mus musculus, UniProt Q8BRU6), sequence (Q8BRU6 whole entry): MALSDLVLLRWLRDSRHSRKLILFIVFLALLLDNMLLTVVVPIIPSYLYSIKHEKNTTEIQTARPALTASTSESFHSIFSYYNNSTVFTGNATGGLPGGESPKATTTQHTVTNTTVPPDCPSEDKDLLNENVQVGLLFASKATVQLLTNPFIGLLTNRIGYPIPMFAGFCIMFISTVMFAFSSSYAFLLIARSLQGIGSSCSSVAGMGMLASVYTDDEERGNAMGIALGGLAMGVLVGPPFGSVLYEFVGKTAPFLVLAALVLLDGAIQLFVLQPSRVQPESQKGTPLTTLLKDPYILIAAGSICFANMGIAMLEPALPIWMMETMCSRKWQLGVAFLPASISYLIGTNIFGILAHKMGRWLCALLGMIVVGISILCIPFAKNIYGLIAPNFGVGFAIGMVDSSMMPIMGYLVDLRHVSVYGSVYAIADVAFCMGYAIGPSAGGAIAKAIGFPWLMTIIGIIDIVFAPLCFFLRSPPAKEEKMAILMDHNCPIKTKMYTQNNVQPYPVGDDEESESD
Sodium-dependent dopamine transporter, sequence (Q01959 whole entry): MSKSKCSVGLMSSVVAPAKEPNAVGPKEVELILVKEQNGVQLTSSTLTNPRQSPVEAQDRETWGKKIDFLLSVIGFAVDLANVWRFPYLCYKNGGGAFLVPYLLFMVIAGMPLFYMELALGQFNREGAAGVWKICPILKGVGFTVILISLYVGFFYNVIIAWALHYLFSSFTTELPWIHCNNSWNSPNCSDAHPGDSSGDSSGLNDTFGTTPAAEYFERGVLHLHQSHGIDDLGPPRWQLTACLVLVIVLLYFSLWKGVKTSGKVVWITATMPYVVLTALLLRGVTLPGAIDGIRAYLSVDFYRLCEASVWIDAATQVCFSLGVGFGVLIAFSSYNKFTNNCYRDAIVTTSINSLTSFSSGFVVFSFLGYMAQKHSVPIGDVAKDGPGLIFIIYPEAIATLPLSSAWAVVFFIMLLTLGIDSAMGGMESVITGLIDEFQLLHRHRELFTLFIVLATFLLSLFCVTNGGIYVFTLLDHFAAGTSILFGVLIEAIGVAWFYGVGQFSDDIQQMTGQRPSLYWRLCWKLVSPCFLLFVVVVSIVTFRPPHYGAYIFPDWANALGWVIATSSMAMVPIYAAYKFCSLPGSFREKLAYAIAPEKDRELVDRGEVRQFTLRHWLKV
Sodium-dependent noradrenaline transporter, sequence (P23975 whole entry): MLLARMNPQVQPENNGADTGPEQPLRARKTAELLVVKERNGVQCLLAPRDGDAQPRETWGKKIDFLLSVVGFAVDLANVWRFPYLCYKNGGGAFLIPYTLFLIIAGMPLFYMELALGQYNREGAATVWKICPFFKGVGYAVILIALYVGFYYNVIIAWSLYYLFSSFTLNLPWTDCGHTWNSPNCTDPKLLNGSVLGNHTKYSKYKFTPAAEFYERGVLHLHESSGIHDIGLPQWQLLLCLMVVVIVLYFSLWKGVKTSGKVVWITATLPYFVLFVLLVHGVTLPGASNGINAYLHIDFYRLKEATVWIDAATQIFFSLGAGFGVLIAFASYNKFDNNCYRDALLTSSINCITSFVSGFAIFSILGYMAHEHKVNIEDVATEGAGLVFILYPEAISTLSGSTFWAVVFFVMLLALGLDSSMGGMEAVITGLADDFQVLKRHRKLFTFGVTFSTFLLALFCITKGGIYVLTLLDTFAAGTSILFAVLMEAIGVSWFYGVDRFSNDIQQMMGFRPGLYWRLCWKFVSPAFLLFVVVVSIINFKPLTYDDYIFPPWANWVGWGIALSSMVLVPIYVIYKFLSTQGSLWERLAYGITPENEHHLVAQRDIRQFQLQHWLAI
Sodium-dependent serotonin transporter, sequence (P31645 whole entry): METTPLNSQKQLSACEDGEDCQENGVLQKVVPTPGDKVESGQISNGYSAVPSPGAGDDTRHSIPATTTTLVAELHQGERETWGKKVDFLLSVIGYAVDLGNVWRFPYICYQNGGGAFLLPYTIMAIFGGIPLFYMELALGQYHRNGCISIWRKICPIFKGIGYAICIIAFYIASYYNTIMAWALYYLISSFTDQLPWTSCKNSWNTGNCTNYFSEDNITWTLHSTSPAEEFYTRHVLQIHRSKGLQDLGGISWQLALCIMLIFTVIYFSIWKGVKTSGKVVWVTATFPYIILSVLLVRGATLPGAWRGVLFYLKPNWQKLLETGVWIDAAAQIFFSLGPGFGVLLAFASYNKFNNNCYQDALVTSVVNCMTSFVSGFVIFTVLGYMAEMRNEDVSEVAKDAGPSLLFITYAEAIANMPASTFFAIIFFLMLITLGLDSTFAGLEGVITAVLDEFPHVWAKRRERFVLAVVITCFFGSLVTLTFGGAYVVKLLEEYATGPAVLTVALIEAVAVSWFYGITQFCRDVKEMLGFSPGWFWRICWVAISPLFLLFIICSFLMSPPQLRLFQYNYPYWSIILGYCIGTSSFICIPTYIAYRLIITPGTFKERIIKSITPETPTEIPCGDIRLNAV

| SMILES | Ki [2] | Activity [3] | IC50 [4] | Activity [5] | Ki [6] | Ki [7] | Ki [8] | IC50 [9] | Ki [10] | other results |
| --- | --- | --- | --- | --- | --- | --- | --- | --- | --- | --- |
| COc1cc2c(cc1OC)C1CC(O)C(CC(C)C)CN1CC2 (stereo unspecified) | 0.0067 µM | Non-Toxic | 0.0198 µM | – | – | – | – | – | – | Bmax [1]: 41.2 pmol/mg |
| CCOC(=O)[C@@H]1CN(CCn2c(=O)[nH]c3ccccc3c2=O)CC[C@@H]1c1ccc(F)cc1 (racemic) | 2.38 µM | Non-Toxic | 0.00346 µM | inactive | 4.17 µM | – | – | – | – | – |
| CCOC(=O)[C@@H]1CN(CCn2c(=O)[nH]c3ccccc3c2=O)CC[C@@H]1c1cccs1 (racemic) | > 9.3 µM | Non-Toxic | 0.0315 µM | inactive | > 7.1 µM | 0.9 µM | 0.45 µM | 0.101 µM | 6.16 µM | – |
| COC(=O)[C@H]1[C@H]2C[C@@H]3c4[nH]c5cc(OC)ccc5c4CCN3C[C@H]2C[C@@H](OC(=O)c2cc(OC)c(OC)c(OC)c2)[C@@H]1OC [RESERPINE] | – | – | 0.00179 µM | – | – | – | – | – | – | Bmax [1]: 0.942 pmol/mg; Activity [11]: Non-Toxic |
| CCOC(=O)c1ccc([C@H]2CCN(CCn3c(=O)[nH]c4ccccc4c3=O)C[C@H]2C(=O)OCC)cc1 (racemic) | > 10 µM | – | – | inactive | > 10 µM | – | – | – | – | – |
| CCOC(=O)[C@@H]1CN(CCn2c(=O)[nH]c3ccccc3c2=O)CC[C@@H]1c1ccc(N(C)C)cc1 (racemic) | > 10 µM | – | – | inactive | > 10 µM | 1.96 µM | > 10 µM | 5.8 µM | > 10 µM | – |
| CCOC(=O)C1CN(CCn2c(=O)[nH]c3ccccc3c2=O)CCC1c1ccc(F)cc1 (single isomer, unassigned; (-)) [listing 1 of 2 here] | – | – | 0.0066 µM | – | 9.9 µM | – | – | – | – | Ki ([2]; hek293): > 10 µM |
| CCOC(=O)[C@@H]1CN(CCn2c(=O)[nH]c3ccccc3c2=O)CC[C@@H]1c1ccc(C)cc1 (racemic) | > 10 µM | – | – | inactive | 7.3 µM | 0.452 µM | > 10 µM | 2.7 µM | > 9.1 µM | – |
| CCOC(=O)C1CN(CCn2c(=O)[nH]c3ccccc3c2=O)CCC1c1ccc(F)cc1 (single isomer, unassigned; (+)) [listing 1 of 2 here] | – | – | – | inactive | – | – | – | – | – | – |
| CN1[C@@H](CC(=O)c2ccccc2)CCC[C@H]1C[C@H](O)c1ccccc1 [LOBELINE] | 7.4 µM | – | 0.381 µM | – | – | 1.95 µM | 1.84 µM | 4.2 µM | > 10 µM | – |
| CCOC(=O)C1CN(CCn2c(=O)[nH]c3ccccc3c2=O)CCC1c1ccc(F)cc1 (single isomer, unassigned; (+)) [listing 2 of 2 here] | > 10 µM | Non-Toxic | 0.00339 µM | – | 2.44 µM | – | – | – | – | Ki [12]: > 10 µM; Ki [13]: > 10 µM |
| O=C(c1ccc(F)cc1)C1CCN(CCn2c(=O)[nH]c3ccccc3c2=O)CC1 [KETANSERIN] | – | Non-Toxic | 0.1 µM | – | – | 1.19 µM | 0.353 µM | 0.18 µM | 0.077 µM | – |
| CCC1(O)CC2c3cc(OC)c(OC)cc3CCN2CC1CC(C)C (stereo unspecified) | > 10 µM | Non-Toxic | 0.0496 µM | – | – | 1.93 µM | 0.083 µM | 0.154 µM | 0.064 µM | – |
| CCOC(=O)[C@@H]1CN(CCn2c(=O)[nH]c3ccccc3c2=O)CC[C@@H]1c1cccc(C(F)(F)F)c1 (racemic) | > 10 µM | Non-Toxic | 0.0128 µM | inactive | > 10 µM | 0.35 µM | 0.99 µM | 0.125 µM | > 10 µM | – |
| CCOC(=O)[C@@H]1CN(CCn2c(=O)[nH]c3ccccc3c2=O)CC[C@@H]1c1ccc(C(F)(F)F)cc1 (racemic) | > 10 µM | – | – | inactive | > 10 µM | 0.72 µM | > 10 µM | 2.9 µM | > 10 µM | – |
| CCOC(=O)[C@@H]1CN(CCn2c(=O)[nH]c3ccccc3c2=O)CC[C@@H]1c1cccc2c1OCCO2 (racemic) | > 10 µM | – | – | inactive | > 10 µM | – | – | – | – | – |
| CCOC(=O)[C@H]1CN(CCn2c(=O)[nH]c3ccccc3c2=O)CC[C@H]1c1ccc(F)cc1 | – | – | – | – | – | – | – | – | – | K [14]: 0.051; Bmax ([1]; tested as the 3H-labelled form): 13.5 pmol/mg; fold change (FC) [15]: 15; T1/2 [16]: < 1 min |
| CCOC(=O)[C@@H]1CN(CCn2c(=O)[nH]c3ccccc3c2=O)CC[C@@H]1c1ccccc1 (racemic) | > 10 µM | Non-Toxic | 0.0091 µM | inactive | 1.61 µM | 0.287 µM | 0.07 µM | 0.0197 µM | > 7.7 µM | – |
| CCOC(=O)[C@@H]1CN(CCn2c(=O)[nH]c3ccccc3c2=O)CC[C@@H]1c1ccc(-c2ccccc2)cc1 (racemic) | > 10 µM | – | – | inactive | > 10 µM | 3.77 µM | > 10 µM | > 10 µM | > 10 µM | – |
| CCOC(=O)C1CN(CCn2c(=O)[nH]c3ccccc3c2=O)CCC1c1ccc(F)cc1 (single isomer, unassigned; (-)) [listing 2 of 2 here] | – | – | – | inactive | – | – | – | – | – | – |
| CCOC(=O)[C@@H]1CN(CCn2c(=O)[nH]c3ccccc3c2=O)CC[C@H]1c1ccc(F)cc1 (racemic) | 0.0373 µM | Non-Toxic | 0.0247 µM | inactive | > 9.3 µM | – | – | – | – | – |
| CNC(C)Cc1ccccc1 (stereo unspecified) | 101 µM | Non-Toxic | 2.74 µM | – | – | 24.5 µM | 6.4 µM | 3.62 µM | 346 µM | – |
| CN[C@@H]1C[C@H]2O[C@@](C)([C@@H]1OC)n1c3ccccc3c3c4c(c5c6ccccc6n2c5c31)C(=O)NC4 [STAUROSPORINE] | – | – | – | – | – | – | – | – | – | Activity [11]: 45%; Activity [17]: 60% |
